In brackets after ≈: the same amount, converted by molar mass. Activity calls are given as the source filed them.

Series [1] has as its target T1, Free fatty acid receptor 4 (Homo sapiens) (UniProt Q5NUL3).
T1 sequence (whole entry): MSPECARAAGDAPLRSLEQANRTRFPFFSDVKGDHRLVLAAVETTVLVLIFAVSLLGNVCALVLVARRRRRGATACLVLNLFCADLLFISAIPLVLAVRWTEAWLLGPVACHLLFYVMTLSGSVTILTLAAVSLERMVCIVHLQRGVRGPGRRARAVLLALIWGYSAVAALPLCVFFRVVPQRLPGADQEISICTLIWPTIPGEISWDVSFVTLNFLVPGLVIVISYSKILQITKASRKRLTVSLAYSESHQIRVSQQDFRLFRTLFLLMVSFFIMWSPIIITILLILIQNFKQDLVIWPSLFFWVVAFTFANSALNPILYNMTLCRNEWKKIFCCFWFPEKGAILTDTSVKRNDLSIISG
Description: Agonist activity at human C-terminal YFP-tagged FFA4 receptor expressed in HEK293 cells incubated for 5 mins by BRET based beta-arrestin 2 recruitment assay relative to TUG-424. The series is classed as cell-based. In outline: (§1)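 Human FFA4 counter-screen using a β-arrestin mobilization read-out. Efficacy is expressed relative to a reference alkyne FFA1 agonist tested at 10 μM.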
For orientation: Bioluminescence resonance energy transfer reports proximity on the nanometre scale.

In series [2] the target is T2, Free fatty acid receptor 1 (Homo sapiens, UniProt O14842). Description: Agonist activity at human FFA1 receptor expressed in human 1321N1 cells measured for 50 intervals of 0.4 secs by calcium mobilization assay. The series is classed as functional, cell-based. In outline:
(§2)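 Ca²⁺ read-out at human FFA1. Efficacy is expressed relative to TUG-20 (3-(4-(benzyloxy)phenyl)propanoic acid).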
In general terms: Calcium flux is commonly read through the fluorescence of an indicator in the cells.

The target of series [3] is T2, Free fatty acid receptor 1. Description: Agonist activity at human FFA1 receptor expressed in human 1321N1 cells measured for 50 intervals of 0.4 secs by calcium mobilization assay relative to TUG-20. The series is classed as functional, cell-based. In outline:
as §2

Series [4] has as its target T3, Free fatty acid receptor 4 (Homo sapiens, UniProt Q5NUL3).
T3 sequence (Q5NUL3 whole entry): T1 sequence (whole entry)
Description: Agonist activity at human C-terminal YFP-tagged FFA4 receptor expressed in HEK293 cells incubated for 5 mins by BRET based beta-arrestin 2 recruitment assay. The format is cell-based. In outline: as §1

Series [5] can be described thus: Drug metabolism in human liver microsomes assessed as cytochrome P450-mediated compound oxidation by measuring drug recovery after 1 hr by HPLC analysis. The format is ADME. To be noted: read-out: Drug recovery.
Series [6] is described as follows: Ratio of Cmax in C57BL/6 mouse plasma to EC50 for human FFA1 receptor expressed in human 1321N1 cells.
Series [7] is described as follows: Half life in C57BL/6 mouse plasma at 10 mg/kg, po. The format is ADME, organism-based.
Series [8] can be described thus: Tmax in C57BL/6 mouse plasma at 10 mg/kg, po. The series is classed as ADME, organism-based.
The target in series [9] is T2, Free fatty acid receptor 1. Put plainly: Potency index, ratio of alpha-linolenic acid EC50 to compound EC50 for human FFA1 receptor expressed in human 1321N1 cells. The series is classed as cell-based.
The nature of series [10]: Chemical stability in fasted state simulated gastric fluid assessed as drug recovery at 37 degC after 2 hrs. The series is classed as physicochemical. To be noted: read-out: Drug recovery.
Series [11] is described as follows: Chemical stability in fasted state simulated intestinal fluid assessed as drug recovery at 37 degC after 2 hrs. The settings on record: read-out: Drug recovery. The format is physicochemical.
Series [12] relates to Mus musculus. Description: Antidiabetic activity in C57BL/6 mouse assessed as increase in plasma insulin level at 10 mg/kg administered 15 mins through oral gavage prior to glucose challenge measured after 30 mins by ELISA. The series is classed as functional, organism-based. (In general: In an ELISA, binding on a coated surface is turned into a signal by an enzyme label.)

Series [13] in a line: AUC (0 to infinity) in C57BL/6 mouse plasma at 10 mg/kg, po. The format is ADME, organism-based. Set-up: dose 10 mg/kg, route oral, time infinity.
The subject of series [14] is Mus musculus. Description: Antidiabetic activity in C57BL/6 mouse assessed as reduction in plasma glucose level at 10 mg/kg administered 15 mins through oral gavage prior to glucose challenge measured after 30 to 120 mins by OGTT. The format is functional, organism-based.
For series [15], the system named is Mus musculus. Put plainly: Clearance in C57BL/6 mouse plasma at 10 mg/kg, po. To be noted: in vivo. The series is classed as ADME, organism-based.
Series [16] can be described thus: Cmax in C57BL/6 mouse plasma at 10 mg/kg, po. The series is classed as ADME, organism-based. Details: dose 10 mg/kg, route oral.
The nature of series [17]: Aqueous kinetic solubility in phosphate buffered saline at 200 uM by turbidimetric assay. The series is classed as physicochemical. To be noted: read-out: Kinetic_solubility.
Series [18] is described as follows: Lipophilicity, log D of compound at pH 7.4. The series is classed as physicochemical. To be noted: buffer.
Series [19] in a line: Chemical stability in 0.1 M phosphate buffered saline assessed as drug recovery at 37 degC after 24 hrs. The settings on record: read-out: Drug recovery. The format is physicochemical.
Series [20] can be described thus: Chemical stability in fed state simulated intestinal fluid assessed as drug recovery at 37 degC after 2 hrs. The format is physicochemical. The settings on record: read-out: Drug recovery.

T2 sequence (O14842 whole entry): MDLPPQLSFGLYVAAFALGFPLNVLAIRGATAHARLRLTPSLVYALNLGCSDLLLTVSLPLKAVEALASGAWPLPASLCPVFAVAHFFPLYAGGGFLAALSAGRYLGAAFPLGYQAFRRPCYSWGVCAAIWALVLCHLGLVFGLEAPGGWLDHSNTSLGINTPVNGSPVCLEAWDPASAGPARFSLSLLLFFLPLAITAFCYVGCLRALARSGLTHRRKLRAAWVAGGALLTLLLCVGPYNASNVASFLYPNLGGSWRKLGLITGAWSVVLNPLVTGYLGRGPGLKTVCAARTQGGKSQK

Turning to `O=C(O)CCc1ccc(C#CC2CCCC2)cc1`, the Efficacy turned out to be 105% in series [1] and 94% in series [3]. For the same molecule, the EC50 was 490 nM in series [2] (read-out: pEC50 (converted)) and 33.9 µM in series [4].
As for `C/C=C\C#Cc1ccc(CCC(=O)O)c(F)c1`, the Efficacy in series [1] was found to be 49%; in [3] it was 91%. Moreover, the values for the EC50 in series [2] (read-out: pEC50 (converted)) and in [4] were 47.9 nM and 17.8 µM, respectively.
On to `C#Cc1ccc(CCC(=O)O)cc1`, for which the EC50 is more than 100000 nM in [2] (read-out: pEC50 (converted)) and more than 100 µM in series [4].
For `COc1ccc(CCN(C)CCCC(C#N)(c2ccc(OC)c(OC)c2)C(C)C)cc1OC` (centres undefined), the remaining at 1 h in [5] turned out to be 23%.
As to `C=C(C)C#Cc1ccc(CCC(=O)O)cc1`, the EC50 was 417 nM in series [2] (read-out: pEC50 (converted)) and more than 100 µM in [4]. For the same molecule, in series [3], the Efficacy came to 108%.
As for `O=C(O)CCc1ccc(C#CCc2ccccc2)cc1`, the Efficacy is 113% in [1] and 103% in [3]. Moreover, the EC50 in [2] (read-out: pEC50 (converted)) was 389 nM; in [4] it was 10.5 µM.
For the molecule `CC/C=C\C/C=C\C/C=C\CCCCCCCC(=O)O` [LINOLENIC ACID], the EC50 in series [2] (read-out: EC50) was found to be 3000 nM.
Take `C/C(C#Cc1ccc(CCC(=O)O)c(F)c1)=C/CO`: the Efficacy in series [3] was 105%. Moreover, the EC50 in [4] is more than 100 µM.
Consider `O=C(O)CCc1ccc(C#CCCc2ccccc2)cc1`, for which the Efficacy in series [1] turned out to be 102%; in series [3] it was 128%. The figures for the EC50 in series [2] (read-out: pEC50 (converted)) and in [4] were 1820 nM and 4.79 µM, respectively.
What is called pEC50 is the negative decadic logarithm of the EC50, by convention in mol/L. Take `O=C(O)CCc1ccc(C#CC2(O)CCCCC2)cc1`: in series [2] (1321-n1), the pEC50 is less than 4. In addition, the EC50 in series [4] is more than 100 µM.
In the case of `O=C(O)CCc1ccc(C#CC2CC2)cc1`, the results for the EC50 in series [2] (read-out: pEC50 (converted)) and in [4] were 5010 nM and more than 100 µM, respectively. In series [3], the Efficacy was 128%.
With `C=C(C)C#Cc1ccc(CCC(=O)O)c(F)c1`, in series [3], the Efficacy was determined as 106%. Besides, in series [4], the EC50 was more than 100 µM.
Regarding `CCCCCCCC#Cc1ccc(CCC(=O)O)cc1`, the Efficacy amounted to 102% in [1] and 84% in series [3]. For the same molecule, the EC50 in [2] (read-out: pEC50 (converted)) is 1450 nM; in series [4], 4.07 µM.
As to `CC(C)=C(C)C#Cc1ccc(CCC(=O)O)cc1`, the Efficacy turned out to be 102% in series [1] and 105% in series [3]. The EC50 in [2] (read-out: pEC50 (converted)) was 83.2 nM; in series [4], 7.59 µM.
Consider `C/C=C(\C)C#Cc1ccc(CCC(=O)O)c(F)c1`, for which the results for the Efficacy in [1] and in series [3] were 89% and 97%, respectively. For the same molecule, the EC50 in series [4] was 26.3 µM.
Usually half-life stands for the time needed for the level to fall by half in the phase considered. For orientation: Tmax means the time at which the peak concentration occurs. The term AUC(0-inf) denotes total exposure, with the tail of the curve extrapolated. A higher AUC(0-inf) goes with high exposure. In general, Cmax refers to the maximum level reached in the sampled fluid or tissue. By logD is commonly meant lipophilicity at a set pH, counting ionised and neutral species. Low values mean a more hydrophilic compound, high ones a more lipophilic compound. `C/C=C(/C)C#Cc1ccc(CCC(=O)O)c(F)c1`: in [6], the Ratio is more than 1000. In [7], this molecule had a half-life of 99 min. For the same molecule, the Tmax in series [8] is 15 min. In addition, the Ratio EC50 in series [9] amounted to 100. The results for the remaining at 2 h in [10], in series [11] and in [20] were 84%, 100% and 95%, respectively. The result in the series with Mus musculus [12] and in the series on Mus musculus [14] was Active. For the same molecule, in series [13], the AUC(0-inf) was 138 µM·h. The Efficacy came to 101% in series [1] and 103% in series [3]. Also, the clearance with Mus musculus [15] is 0.49 mL/min/kg. The same molecule showed a Cmax in series [16] of 44.7 µM. Besides, the solubility kinetic at 200 µM in [17] was 191 µM (≈ 47 µg/mL). Moreover, the remaining at 1 h in series [5] was 38%. The logD in [18] was 1.79. In addition, the remaining at 24 h in [19] was 100%. Moreover, the EC50 was 20 nM in series [2] (read-out: EC50) and 20 µM in series [4].
Regarding `O=C(O)CCc1ccc(C#CC2=CCCCC2)cc1`, the EC50 in [2] (read-out: pEC50 (converted)) was 200 nM; in [4] it was more than 100 µM. Besides, the Efficacy in [3] was 100%.
For the molecule `O=C(O)CCc1ccc(C#CC2CCCCC2)cc1`, the Efficacy in series [1] was found to be 118%; in series [3], 98%. Also, the figures for the EC50 in series [2] (read-out: pEC50 (converted)) and in [4] were 513 nM and 9.55 µM, respectively.
On to `C/C=C/C#Cc1ccc(CCC(=O)O)c(F)c1`, for which the Efficacy in series [1] was determined as 38%; in [3], 97%. The EC50 in series [2] (read-out: pEC50 (converted)) was 209 nM; in series [4], 34.7 µM.

(Values after ChEMBL document CHEMBL3785041, “Discovery of a Potent Free Fatty Acid 1 Receptor Agonist with Low Lipophilicity, Low Polar Surface Area, and Robust in Vivo Efficacy” (J Med Chem, 2016).)
